{"data": "Experimental data from different studies", "observed": "cell growth or viability", "note": "Compare with care: the assays were run in different laboratories."}
{"Structure (SMILES)": "Nc1ccc(/C=C/C(=O)NCc2cc3cc(-c4ccc(C(=O)N5CCC(F)(F)CC5)cc4)cc(-c4ccc(F)cc4)c3o2)cn1", "cell line": "ASPC1", "technique": "CCK-8", "time": "72 h", "endpoint": "IC50", "result": "440 nM"}
{"Structure (SMILES)": "C=C(F)C(=O)N1CCN(c2nc(OC[C@@H]3CCCN3C)nc3c2CCN(c2cccc4cccc(Cl)c24)C3)C[C@@H]1CC#N", "cell line": "ASPC1", "technique": "ATP luminescence", "endpoint": "IC50", "result": "2010 nM"}
{"Structure (SMILES)": "C=CC(=O)NC1CCN(c2ncc3ncnc(Nc4ccc(Oc5ccc6c(c5)ncn6C)c(C)c4)c3n2)CC1", "cell line": "EFM-192A", "endpoint": "EC50", "result": "28.4 nM"}
{"Structure (SMILES)": "COc1cc2nc(N3CCN(C(=O)c4ccco4)CC3)nc(N)c2cc1OC", "cell line": "CNE-2", "technique": "MTT", "time": "48 h", "endpoint": "IC50", "result": "34800 nM"}
{"Structure (SMILES)": "O=C(NO)c1ccc(CNc2nc3cccc(-c4ccc5c(c4)OCO5)n3n2)cc1", "cell line": "CAKI-1", "technique": "SRB", "endpoint": "GI50", "result": "660 nM"}
{"Structure (SMILES)": "CCN1[C@@H](C(=O)NC23CCC(C(=O)O)(CC2)CC3)[C@H](c2cccc(Cl)c2F)[C@]2(C(=O)Nc3cc(Cl)ccc32)C12CCCCC2", "cell line": "SW982", "technique": "resazurin", "time": "72 h", "endpoint": "GI50", "result": "157 nM"}
{"Structure (SMILES)": "Cc1cc(/C=C/C#N)cc(C)c1Nc1ccnc(Nc2ccc(C#N)cc2)n1", "cell line": "CNE-2", "technique": "MTT", "time": "48 h", "endpoint": "IC50", "result": "18700 nM"}
{"Structure (SMILES)": "CC1(C)CCC2(CC1)N[C@@H](C(=O)N[C@@H]1CC[C@@H](C(N)=O)OC1)[C@H](c1ccnc(Cl)c1F)[C@]21C(=O)Nc2cc(Cl)ccc21", "cell line": "SW982", "technique": "resazurin", "time": "72 h", "endpoint": "GI50", "result": "21 nM"}
{"Structure (SMILES)": "Nc1ccc(/C=C/C(=O)N2CCc3c(oc4c(-c5ccc(F)cc5)cc(-c5ccc(C(=O)N6CCOCC6)nn5)cc34)C2)cn1", "cell line": "ASPC1", "technique": "CCK-8", "time": "72 h", "endpoint": "IC50", "result": "870 nM"}
{"Structure (SMILES)": "C=CC(=O)N1CCN(c2nc(=O)n(-c3c(C)ccnc3C(C)C)c3nc(-c4c(O)cccc4F)c(F)cc23)[C@@H](C)C1", "cell line": "SW756", "technique": "ATP luminescence", "endpoint": "IC50", "result": "111 nM"}
